Test results as given in ChEMBL document CHEMBL1124441, “Synthesis of congeners and prodrugs. 3. Water-soluble prodrugs of taxol with potent antitumor activity” (1989).

Legend:
Assay type in all cases: functional, Mus musculus
Details in all cases: route intraperitoneal
[1] = system: B16; assay: (§1) Difference in body weight in grams between test and control animals at a dose of 5 mg/kg intraperitoneally
Procedure, shortened: (§2)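 B16 melanoma system: 10⁶ tumor cells inoculated ip on day 0. Drug given ip once daily for 9 days (Q01Dx09) starting day 1, dose as mg/kg body weight per injection. Read-out is the body-weight difference in grams, treated minus control animals. Early deaths, taken as toxicity, are scored on day 4.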

[2] = system: B16; assay: Antitumor activity in B16 Melanoma system animals is indicated by survivors on day 4 at a dose of 1.25 mg/kg intraperitoneally
Procedure, shortened: (§3)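 B16 melanoma, 10^6 cells inoculated ip on day 0. Ip treatment started day 1, schedule Q01Dx09 (one dose daily for 9 days). The score is live animals on day 4 over total animals; early deaths are taken as drug toxicity.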

[3] = system: B16; assay: Antitumor activity in B16 Melanoma system animals is indicated by survivors on day 4 at a dose of 10 mg/kg intraperitoneally; set-up: reference not given here; procedure, shortened: as §3
[4] = system: B16; assay: Antitumor activity in B16 Melanoma system animals is indicated by survivors on day 4 at a dose of 2.5 mg/kg intraperitoneally; set-up: reference not given here; procedure, shortened: as §3
[5] = system: B16; assay: Antitumor activity in B16 Melanoma system animals is indicated by survivors on day 4 at a dose of 20 mg/kg intraperitoneally; set-up: reference not given here; procedure, shortened: as §3
[6] = system: B16; assay: Antitumor activity in B16 Melanoma system animals is indicated by survivors on day 4 at a dose of 40 mg/kg intraperitoneally; procedure, shortened: as §3
[7] = system: B16; assay: (§4) Difference in body weight in grams between test and control animals at a dose of 2.5 mg/kg intraperitoneally; procedure, shortened: as §2
[8] = system: B16; assay: (§5) Difference in body weight in grams between test and control animals at a dose of 20 mg/kg intraperitoneally; procedure, shortened: as §2
[9] = system: B16; assay: (§6) Difference in body weight in grams between test and control animals at a dose of 40 mg/kg intraperitoneally; procedure, shortened: as §2
[10] = system: B16; assay: Percent of median lifetime of test animals divided by the median lifetime of control animals at a dose of 20 mg/kg intraperitoneally
Procedure, shortened: (§7)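 B16 melanoma inoculated ip (10⁶ cells) on day 0. Daily ip treatment for 9 days (Q01Dx09) begins day 1, dosed per injection in mg/kg. %T/C is the median lifespan of treated animals divided by that of tumored untreated controls, ×100. Cures are animals alive on the last test day. Toxic deaths are assessed on day 4.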

[11] = system: B16; assay: Percent of median lifetime of test animals divided by the median lifetime of control animals at a dose of 40 mg/kg intraperitoneally; procedure, shortened: as §7
[12] = system: B16; assay: Percent of median lifetime of test animals divided by the median lifetime of control animals at a dose of 5 mg/kg intraperitoneally; procedure, shortened: as §7
[13] = system: B16; assay: Difference in body weight in grams between test and control animals at a dose of 1.25 mg/kg intraperitoneally; procedure, shortened: as §2
[14] = system: B16; assay: (§8) Difference in body weight in grams between test and control animals at a dose of 10 mg/kg intraperitoneally; procedure, shortened: as §2
[15] = system: B16; assay: Percent of median lifetime of test animals divided by the median lifetime of control animals at a dose of 2.5 mg/kg intraperitoneally; procedure, shortened: as §7
[16] = system: B16; assay: Percent of median lifetime of test animals divided by the median lifetime of control animals at a dose of 1.25 mg/kg intraperitoneally; procedure, shortened: as §7
[17] = system: B16; assay: Percent of median lifetime of test animals divided by the median lifetime of control animals at a dose of 10 mg/kg intraperitoneally; procedure, shortened: as §7
[18] = system: B16; assay: Antitumor activity in B16 Melanoma system animals is indicated by survivors on day 4 at a dose of 5 mg/kg intraperitoneally; procedure, shortened: as §3
[19] = system: B16; assay: Difference in body weight in grams between test and control animals at a dose of 44 mg/kg intraperitoneally; procedure, shortened: as §2
[20] = system: B16; assay: Difference in body weight in grams between test and control animals at a dose of 5.5 mg/kg intraperitoneally; procedure, shortened: as §2
[21] = system: B16; assay: Antitumor activity in B16 Melanoma system animals is indicated by survivors on day 4 at a dose of 11 mg/kg intraperitoneally; procedure, shortened: as §3
[22] = system: B16; assay: Antitumor activity in B16 Melanoma system animals is indicated by survivors on day 4 at a dose of 2.75 mg/kg intraperitoneally; procedure, shortened: as §3
[23] = system: B16; assay: Antitumor activity in B16 Melanoma system animals is indicated by survivors on day 4 at a dose of 22 mg/kg intraperitoneally; procedure, shortened: as §3
[24] = system: B16; assay: Antitumor activity in B16 Melanoma system animals is indicated by survivors on day 4 at a dose of 44 mg/kg intraperitoneally; procedure, shortened: as §3
[25] = system: B16; assay: Antitumor activity in B16 Melanoma system animals is indicated by survivors on day 4 at a dose of 5.5 mg/kg intraperitoneally; procedure, shortened: as §3
[26] = system: B16; assay: Difference in body weight in grams between test and control animals at a dose of 2.75 mg/kg intraperitoneally; procedure, shortened: as §2
[27] = system: B16; assay: Difference in body weight in grams between test and control animals at a dose of 22 mg/kg intraperitoneally; procedure, shortened: as §2
[28] = system: B16; assay: Percent of median lifetime of test animals divided by the median lifetime of control animals at a dose of 2.75 mg/kg intraperitoneally; procedure, shortened: as §7
[29] = system: B16; assay: Percent of median lifetime of test animals divided by the median lifetime of control animals at a dose of 22 mg/kg intraperitoneally; procedure, shortened: as §7
[30] = system: B16; assay: Percent of median lifetime of test animals divided by the median lifetime of control animals at a dose of 44 mg/kg intraperitoneally; procedure, shortened: as §7
[31] = system: B16; assay: Percent of median lifetime of test animals divided by the median lifetime of control animals at a dose of 5.5 mg/kg intraperitoneally; procedure, shortened: as §7
[32] = system: B16; assay: Difference in body weight in grams between test and control animals at a dose of 11 mg/kg intraperitoneally; procedure, shortened: as §2
[33] = system: B16; assay: Percent of median lifetime of test animals divided by the median lifetime of control animals at a dose of 11 mg/kg intraperitoneally; procedure, shortened: as §7
[34] = system: B16; assay: Antitumor activity in B16 Melanoma system animals is indicated by survivors on day 4 at a dose of 1.2 mg/kg intraperitoneally; procedure, shortened: as §3
[35] = system: B16; assay: Difference in body weight in grams between test and control animals at a dose of 1.2 mg/kg intraperitoneally
Procedure, shortened: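 B16 melanoma, 10^6 cells ip on day 0, then ip dosing from day 1, once daily for 9 days (Q01Dx09). The value is the body-weight difference in grams, treated minus tumored control animals.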

[36] = system: MX1; assay: as §8
[37] = system: MX1; assay: as §4
[38] = system: MX1; assay: as §5
[39] = system: MX1; assay: as §6
[40] = system: MX1; assay: as §1

| Compound | Weight difference [1] | Activity [3] | Activity [4] | Activity [5] | Weight difference [7] | Weight difference [8] | T/C [10] | T/C [12] | Weight difference [14] | T/C [15] | T/C [16] | T/C [17] | Survivors on day 4 [18] | Weight difference [19] | Activity [21] | Activity [22] | Activity [23] | Activity [24] | Activity [25] | Weight difference [27] | also measured |
| --- | --- | --- | --- | --- | --- | --- | --- | --- | --- | --- | --- | --- | --- | --- | --- | --- | --- | --- | --- | --- | --- |
| CC(=O)OC1C(=O)[C@@]2(C)[C@H]([C@H](OC(=O)c3ccccc3)[C@]3(O)CC(OC(=O)C(OC(=O)CCC(=O)[O-])C(NC(=O)c4ccccc4)c4ccccc4)C(C)=C1C3(C)C)[C@]1(OC(C)=O)CO[C@@H]1C[C@@H]2O.[Na+] (stereo not given in full) | 0 g | 10 | 10 | 10 | 0.4 g | -0.2 g | 201% | 166% | 0.6 g | 159% | 111% | 183% | 10 | – | – | – | – | – | – | – | Activity [2]: 10; Activity [6]: 10; Weight difference [9]: 0.6 g; T/C [11]: 218%; Weight difference [13]: 0.1 g |
| CC(=O)OC1C(=O)[C@]2(C)[C@@H](OC(=O)CCC(=O)O)C[C@H]3OC[C@@]3(OC(C)=O)[C@H]2[C@H](OC(=O)c2ccccc2)[C@]2(O)CC(OC(=O)C(OC(=O)CCC(=O)O)C(NC(=O)c3ccccc3)c3ccccc3)C(C)=C1C2(C)C (stereo not given in full) | – | – | – | – | – | – | – | – | – | – | – | – | – | 0 g | 10 | 10 | 10 | 10 | 10 | 0.3 g | Weight difference [20]: -0.3 g; Weight difference [26]: -0.3 g; T/C [28]: 109%; T/C [29]: 105%; T/C [30]: 114%; T/C [31]: 113%; Weight difference [32]: 0.1 g; T/C [33]: 124% |
| CC(=O)OC1C(=O)[C@]2(C)[C@@H](OC(=O)CCC(=O)[O-])C[C@H]3OC[C@@]3(OC(C)=O)[C@H]2[C@H](OC(=O)c2ccccc2)[C@]2(O)CC(OC(=O)C(OC(=O)CCC(=O)[O-])C(NC(=O)c3ccccc3)c3ccccc3)C(C)=C1C2(C)C.[Na+].[Na+] (stereo not given in full) | – | – | – | – | – | – | – | – | – | – | – | – | – | 0 g | 10 | 10 | 10 | 10 | 10 | 0 g | T/C [28]: 120%; T/C [29]: 109%; T/C [30]: 166%; T/C [31]: 114%; T/C [33]: 149% |
| CC(=O)OC1C(=O)[C@@]2(C)[C@H]([C@H](OC(=O)c3ccccc3)[C@]3(O)CC(OC(=O)C(OC(=O)CCCC(=O)NCCCN(C)C)C(NC(=O)c4ccccc4)c4ccccc4)C(C)=C1C3(C)C)[C@]1(OC(C)=O)CO[C@@H]1C[C@@H]2O.Cl (stereo not given in full) | 0.1 g | 10 | 10 | 10 | -0.1 g | 0 g | 352% | 188% | -0.1 g | 129% | 123% | 352% | 10 | – | – | – | – | – | – | – | Activity [34]: 10; Weight difference [35]: -0.1 g; Weight difference [36]: -2.2 T-C; Weight difference [37]: -0.6 T-C; Weight difference [38]: 0.3 T-C; Weight difference [39]: -5.9 T-C; Weight difference [40]: 0.1 T-C |
